An excerpt weighted towards active compounds, which were near 2.2% of everything screened.
V-ATPase pH – regulators of yeast V-ATPase proton pumping, primary screen, pHLuorin cytosolic pH fluorescence. S. cerevisiae. response, % at 10 µM. 0.37% of 350,000 active. AID 504577, 2011; in the data active means response mostly above about 7.3%, no sharp cut-off; inactive means mostly below about 5.4%; further: actives read high
ARFGAP1 inh – inhibitors of rat ARFGAP1 GAP activity, primary screen, biochemical, fluorescence polarization, GDP tracer; ADP-ribosylation factor GTPase-activating protein 1 (Rattus norvegicus), Q62848; AID 651572, 2012; Arfgap1-stimulated ARF1 GTP hydrolysis, GDP FP detection; 0.26% of 360,000 active; inhibition, % at 16.5 µM;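 active means inhibition above a per-plate limit, mean inhibition of low control wells plus 3 SD, cut at about 25% in these data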;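 further: 0% = DMSO wells with enzyme and 100% = wells lacking Arfgap1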
Target sequence (Q62848 1-136 limits assumed): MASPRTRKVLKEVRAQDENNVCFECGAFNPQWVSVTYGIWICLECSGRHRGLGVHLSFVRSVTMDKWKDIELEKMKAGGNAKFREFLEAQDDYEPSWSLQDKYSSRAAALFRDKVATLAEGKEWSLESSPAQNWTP
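Material – truncated rat Arfgap1 GAP domain · Buffer or medium – HEPES-based buffer, pH 7.5 · Reagent – human ARF1(Δ1-17)-GTP substrate · Dosing – 16.5 µM single point, 1.26% DMSO · Schedule – GTP hydrolysis reaction 2 h at 25 °C · Technique – GDP detection by fluorescence polarization · Benchmarks – No-Arfgap1 wells (100%) versus DMSO full-reaction wells (0%) · Repeats – single replicate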
ASAP1 inh – inhibitors of human ASAP1 ArfGAP activity, primary screen, biochemical, fluorescence polarization; inhibition, % at 16.5 µM; Arf-GAP with SH3 domain, ANK repeat and PH domain-containing protein 1 (Homo sapiens), …; 0.19% of 360,000 active; AID 624377, 2012; ASAP1-stimulated ARF1 GTP hydrolysis, GDP FP detection; in the data active means inhibition above about 25%;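 further: 0% = vehicle with enzyme and substrate and 100% = no enzyme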
Target sequence (Q9ULH1 325-724 limits assumed): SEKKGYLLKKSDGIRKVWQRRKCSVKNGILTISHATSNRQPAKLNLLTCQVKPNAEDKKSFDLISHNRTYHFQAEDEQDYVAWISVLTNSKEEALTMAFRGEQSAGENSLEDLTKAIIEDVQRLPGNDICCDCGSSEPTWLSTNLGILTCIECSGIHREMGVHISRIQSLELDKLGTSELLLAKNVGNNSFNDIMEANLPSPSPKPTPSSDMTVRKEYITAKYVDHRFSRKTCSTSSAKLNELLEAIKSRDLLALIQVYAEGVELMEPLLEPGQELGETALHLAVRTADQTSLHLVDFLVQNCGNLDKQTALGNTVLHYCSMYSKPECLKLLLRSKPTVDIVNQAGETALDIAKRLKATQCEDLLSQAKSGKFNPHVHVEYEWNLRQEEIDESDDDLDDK
CendR NRP1 mod – modulators of CendR peptide binding to NRP-1, primary screen, biochemical, fluorescence polarization, uHTS | Neuropilin-1 (Homo sapiens), O14786 | FAM-RPARPAR peptide binding to NRP-1 | inhibition, % at 25 µM | 0.85% of 360,000 active | AID 602438, 2012;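 active means inhibition or corrected inhibition above about 18%, plus a signal ratio from 0.5 to 1.5, limit read from the data, passing the limit was not always enough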
Exocytosis inh – LAMP-1 surface exposure blockers, TALL-104 cells – cell-based, flow cytometry, MLPCN library, primary screen. TALL-104 LAMP-1 surface exposure; cells stimulated with thapsigargin and PMA. inhibition, % at 10 µM. 0.66% of 360,000 active. AID 651702, 2012;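 active means inhibition above about 55%, limit read from the data; inconclusive means no clear call, values can overlap the other calls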
Granule exo CP1 – inhibitors of lytic granule exocytosis, confirmation, TALL-104 cells, flow cytometry, Cherry Pick01; 11% of 1,500 active; inhibition, % at 10 µM; LAMP-1 externalization; stimulated with PMA plus thapsigargin; shares compounds with Exocytosis inh; AID 651954, 2012; in the data active means inhibition above about 60%;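 further: 0% = stimulated vehicle wells and 100% = unstimulated wells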
Starred values were filed as active, the others as inactive; ? = inconclusive; nt = no result shown.

SMILES	V-ATPase pH	ARFGAP1 inh	ASAP1 inh	CendR NRP1 mod	Exocytosis inh	Granule exo CP1
CCC(C)Sc1ccc([C@H]2N[C@@](Cc3ccccc3)(C(=O)OC)[C@H]3C(=O)N(CC)C(=O)[C@@H]23)cc1 (some centres undefined)	-6.0	1.4	-7.4	-2.4	-4.0	nt
Cc1ccc(Cn2c(C3CCCN3c3nc(-c4ccc(F)cc4)cs3)nc3cc(C(=O)NCCCO)ccc32)cc1 (centres undefined)	-2.0	5.5	-0.8	-1.0	-2.9	nt
COC(=O)C1=C(C(=O)OC)C2CCCC1C1N=NN(c3ccccc3)C21 (centres undefined)	nt	-3.4	-4.7	nt	nt	nt
Cc1nc(-c2ccc(Cl)cc2)sc1C1(C)CC(c2ccccc2)=NO1 (centres undefined)	5.0	-0.9	-5.0	4.3	83.2*	-4.0
OC(c1ccccc1)(c1ccccc1)C1CCN(CCCOc2cccnc2)CC1	nt	0.3	-15.6	nt	nt	nt
O=C(Nc1ccc2ccccc2c1)c1cccnc1	4.3	-3.9	1.6	3.0	-2.3	nt
CN(C)c1cc(Nc2ccc(O)cc2)c([N+](=O)[O-])c2nonc12	6.1	-6.2	4.9	-8.8	-4.9	nt
COC(=O)c1cc2ccccc2c(-c2c(OC)c(C(=O)OC)cc3ccccc23)c1OC	-3.6	-1.0	0.7	0.0	-3.6	nt
Fc1ccc(-c2ccc3c(n2)CCCN3Cc2ccccc2C(F)(F)F)cc1	nt	6.7	16.3	nt	nt	nt
CCc1cccc(-n2c(C)cc(O)cc2=O)c1	nt	-3.8	5.7	nt	nt	nt
COc1cccc(CN2C(=O)[C@H]3Cc4c([nH]c5ccccc45)C(C)(C)N3C2=O)c1	2.5	8.2	-0.9	-2.2	77.9*	-8.8
Fc1ccc(Nc2nc(NCc3ccco3)c3ccccc3n2)cc1	2.1	7.6	14.9	-3.9	85.9*	5.0
COC1=CC(=O)c2c(ccc3ncnc(N)c23)C1=O	-0.1	13.9	22.9	22.4	88.4*	14.0
CCCCS(=O)(=O)N1C2=NC(C(=O)OCC)=C(C(=O)OCC)C3N(Cc4ccc(C#N)cc4)c4ccccc4[C@]23C[C@H]1C(=O)OC (some centres undefined)	nt	-3.5	-5.4	nt	nt	nt
Fc1cccc(NC(=S)N2CCc3ccccc32)c1	0.8	6.8	11.4	6.8	64.0*	-4.1
COc1ccc(CCNC(=O)C23CN(Cc4ccccc4)CC2C(c2ccc([N+](=O)[O-])cc2)=NO3)cc1 (centres undefined)	-2.2	6.3	-1.2	19.5	60.4*	-12.3
COc1ccc(N2C(=O)CC(Sc3nnc(-c4ccccc4)o3)C2=O)cc1 (centres undefined)	-0.2	6.0	3.9	-7.3	57.1*	86.9*
CCC(C)Sc1ccc([C@H]2N[C@@](Cc3ccccc3)(C(=O)OC)[C@H]3C(=O)N(CC)C(=O)[C@@H]23)cc1OC (some centres undefined)	-2.2	11.6	0.6	-1.0	30.2	nt
CC(=O)NC(c1cccs1)c1cc(Cl)c2ccccc2c1O (centres undefined)	2.3	4.5	12.0	0.0	72.6*	-12.4
COc1ccc(Cn2nnnc2C(C(C)C)N(Cc2ccco2)Cc2cccs2)cc1 (centres undefined)	-2.3	2.1	6.2	-4.6	57.2*	-14.0
CCCCc1ccc(NC(=O)CSc2nc(=O)n(CCN(CC)CC)c3c2CCC3)cc1	-3.5	-4.5	7.1	-6.8	83.6*	21.5
CCCCCCCCN1C(=O)[C@@H](CC(=O)NCc2cccc3ccccc23)C[C@@]2(C(=O)OC)C1=C[C@H](C1CCCC1)O[C@@H]2C	nt	4.1	15.6	nt	nt	nt
O=C(Nc1ccc2oc(-c3ccccc3F)nc2c1)c1ccc2c(c1)OCCO2	1.4	11.8	7.8	-6.8	85.1*	44.6
OCCCNc1ncnc2oc(-c3ccccc3)c(-c3ccccc3)c12	-0.6	-6.9	-3.6	-2.8	65.7*	-6.4
CC[C@@H]1C(=O)[C@H](Cc2ccccc2)[C@H]2CCCC(=O)N3CC[C@@H]1[C@@H]23	-2.2	-3.6	-0.6	11.8	63.4*	-14.2
SMILES	V-ATPase pH	ARFGAP1 inh	ASAP1 inh	CendR NRP1 mod	Exocytosis inh	Granule exo CP1
CCOc1ccc(NC(=O)Cn2c(=O)n(CCCC(=O)NC3CCN(Cc4ccccc4)CC3)c(=O)c3ccccc32)cc1	-1.3	1.6	2.4	-6.9	60.8*	-10.0
COc1ccc2cc(C(c3nnnn3CC3CCCO3)N3CCOCC3)c(=O)[nH]c2c1 (centres undefined)	3.6	-1.2	-14.3	3.2	-4.9	nt
CCC(=O)Nc1cc2[nH]c(=O)cc(C)c2cc1C	1.5	5.5	4.8	10.1	58.5*	-3.2
COc1cc2c(cc1NC(=O)CSc1nnc(COc3ccc(Cl)cc3)n1C)oc1ccccc12	0.8	6.4	4.8	-19.5	60.3*	22.4
COc1ccc(OCC(=O)Nc2ccc3oc(-c4ccncc4)nc3c2)cc1	-0.3	3.3	11.1	-17.1	-0.1	nt
CN(C)C(=O)c1c2c(nc3ccccc13)CCCC2	-2.1	4.0	-2.9	-8.2	107.4*	-10.6
CCCCCc1c(-c2cccc(F)c2)ncn1CCc1ccccc1OC	nt	12.0	-3.4	17.4	55.5*	67.7*
COC(=O)C1=C(C)N(C)C(=NCc2cccc(C(F)(F)F)c2)NC1c1cccc(F)c1 (centres undefined)	nt	-0.6	-1.5	nt	nt	nt
Cc1ccc(N(C)S(=O)(=O)c2cc(-c3cnc(C4CC4)o3)ccc2C)cc1	4.6	9.3	11.9	9.1	96.8*	43.6
CCCCCc1c(-c2ccccc2OC)ncn1CCc1ccccc1OC	nt	1.5	-2.1	5.3	67.7*	38.5
CN1OC[C@@H]2CN3C(=NCCc4ccccc4)Sc4ccccc4[C@@H]3C[C@@H]21	nt	14.5	-4.2	nt	nt	nt
O=c1c(Cl)c2oc3ccccc3nc-2c2ccccc12	0.8	nt	nt	92.3	101.7*	77.0*
CCOC(=O)c1nnn2c1nc(SCC(C)=O)c1ccccc12	3.4	9.0	-3.5	-1.4	2.0	nt
O=C(OCc1cn([C@H]2CN(CC3CCCCC3)[C@@H](c3ccc(Cl)cc3)C[C@@H]2O)nn1)c1ccccc1	1.9	-3.1	7.5	-3.2	3.5	nt
Cc1onc(-c2c(F)cccc2Cl)c1C(=O)Nc1sc2c(c1C(N)=O)CCC2	15.4	3.1	7.1	0.2	56.2*	6.6
Cc1ccc(-c2cc(C(=O)Nc3ccccn3)c3ccccc3n2)o1	0.4	-16.4	8.2	-15.8	87.9*	-9.4
Cc1cc(-c2ccccc2)[nH]c(=O)c1C#N	0.1	-6.2	2.9	2.6	1.3	nt
CCCCNC(=S)N1CCN(c2ccc(C(C)=O)cc2)CC1	-2.6	-4.2	-7.7	-6.8	1.0	nt
CC(=O)O[C@@H]1C=C[C@@H](C#Cc2ccc(C(C)(C)C)cc2)O[C@@H]1COC(=O)NCc1ccccc1	nt	7.3	1.6	nt	nt	nt
CC(C)[C@H](NC(=O)CC1CCCC1)C(=O)N1CCC[C@H]1C(=O)NCCc1ccccc1Cl	nt	-3.0	4.3	nt	nt	nt

From PubChem BioAssay
